The text below walks through data of publication PMC2248718 (The Journal of General Physiology, 2008).

Assay [1] has as its target wild-type SUR2A/Kir6.2 KATP channels expressed in HEK293 cells (UniProt P70170+Q14654). The experiment in a line: Inside-out patch-clamp of recombinant wild-type KATP channels. The assay is classed as cell-based. As to conditions: WT.
Assay [2] relates to SUR2A entire Q/N mutant/Kir6.2 KATP channels expressed in HEK293 cells. Briefly: Inside-out patch-clamp of entire Q/N mutant KATP channels. The class given is cell-based. The note with it: glyburide 10 μM.
For assay [3], the target named is SUR2A entire deletion (Δ948–962)/Kir6.2 KATP channels expressed in HEK293 cells (UniProt P70170+Q14654, DEL948-962). Briefly: Inside-out patch-clamp of entire ED deletion KATP channels. The class given is cell-based. As to conditions: glyburide 10 μM, monophasic response.
For assay [4], the system named is ED mutant SUR2A/Kir6.2 channels. The experiment in a line: Inside-out patch-clamp of ED domain mutant KATP channels. The class given is cell-based. The note with it: ED mutants; 300 μM MgADP, channels inhibited by 300 μM ATP. The procedure, abridged:
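SUR2A (wild type or ED-mutated) was transiently cotransfected with Kir6.2 (5 μg:1 μg, plus 0.5 μg GFP reporter) into HEK293 cells grown in DMEM/10% FBS/2 mM glutamine, and recorded 48–72 h later. Inside-out patches at −60 mV, 32 ± 1°C. Pipette (mM): KCl 140, CaCl₂ 1, MgCl₂ 1, HEPES-KOH 5, pH 7.3. Bath (mM): KCl 140, MgCl₂ 1, EGTA 5, HEPES-KOH 5, pH 7.3, with nucleotides and drugs added.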

Assay [5] concerns the target wild-type SUR2A (NBD1) coexpressed with Kir6.2, HEK293 membranes (Mus musculus, UniProt P70170). The experiment in a line: 8-azido-[γ-32P]ATP photoaffinity labeling, post-incubation with ADP, wild type. The assay is classed as binding. The note with it: WT; MgADP titration 0.05 to 1.0 mM.
Assay [6] relates to ED-mutated SUR2A (entire deletion and Q/N mutants) coexpressed with Kir6.2, HEK293 membranes. Briefly: 8-azido-[γ-32P]ATP photoaffinity labeling, post-incubation with ADP, ED mutants. The class given is binding. As to conditions: ED-mutated constructs; MgADP 0.05 to 1.0 mM.

On to `CC(N/C(=N\C#N)Nc1ccncc1)C(C)(C)C` (centres unmarked) [pinacidil], for which, in assay [1] (50 μM pinacidil, 300 μM ATP, relative to activity in the absence of nucleotides), the “Channel activity reversed by pinacidil against ATP inhibition” value is listed as “close to the maximum level”.

For `COc1ccc(Cl)cc1C(=O)NCCc1ccc(S(=O)(=O)NC(=O)NC2CCCCC2)cc1` [glyburide], in assay [1] (glyburide 10 μM, 300 μM MgADP), the “Pattern of glyburide blockade in the presence of MgADP” value is “both phases were blunted”. In assay [1] (glyburide 10 μM, AMP-PNP 50 μM), the “Profile of glyburide inhibition in the presence of AMP-PNP” value was “indistinguishable from the effect of glyburide in the absence of nucleotides”. For the same compound, in assay [1] (glyburide 10 μM, no nucleotides), the “Fast phase: instantaneous blockade, fraction of the channel population” value amounted to 59 ± 11%. Besides, in assay [1] (glyburide 10 μM, no nucleotides, within 2–3 min), the “Slow phase: gradual dissipation of channel activity” value turned out to be 93 ± 3%. In addition, the “Glyburide responsiveness compared with wild type” value in assay [2] is reported as “reduced glyburide responsiveness”. In assay [3], the “Glyburide-induced reduction in overall channel activity” value was determined as 21 ± 5%.

Turning to `Nc1ncnc2c1ncn2[C@@H]1O[C@H](COP(=O)([O-])OP(=O)([O-])O)[C@@H](O)[C@H]1O.[Mg+2]` [MgADP], the “Reversal of ATP-induced channel inhibition by MgADP” value is listed as “readily reversed” in assay [1] (300 μM MgADP, channels inhibited by 300 μM ATP) and “unable to reverse such inhibition” in assay [4]. For the same compound, the “MgADP concentration at maximum increase of 8-azido-[γ-32P]ATP labeling” value in assay [5] is 500 µM. Also, the “Effect of MgADP on 8-azido-[γ-32P]ATP labeling” value in assay [6] is “did not affect labeling”.
